RGS4 pot: RGS4 potentiation or activation | HEK293 M3R/inducible RGS4, carbachol calcium flux Fluo4; hits give low values | AID 463111 | 0.92% of 310,000 active | B-score at 10 µM;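 active means B-score of the integrated calcium signal more than 4 SD below the library mean, with starting fluorescence not abnormally high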;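 further: negative B-score means reduced calcium response which marks RGS4 activation or potentiation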
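Test system: HEK293 cells with stable M3R and inducible RGS4; also added: carbachol at ECmax as muscarinic agonist stimulus; schedule: dye loading 30 min 37 °C, buffer rest 30 min RT; technique: kinetic calcium fluorescence imaging with Fluo4-AM dye, 2 µM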
MrgX1 allo act: allosterically activates human MrgX1 receptor signaling; 0.63% of 310,000 active; MrgX1-HEK293, Fluo-4 calcium flux, FDSS; hits give high values; AID 588675; Q96LB2; B-score at 10 µM;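 active means plate-corrected calcium response at least 3 library SD above typical, normal starting fluorescence, not activating the receptor alone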;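 further: compound read alongside a low EC10 to EC30 dose of BAM8-22 agonist; peak minus trough fluorescence over baseline measured at the second addition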
Target sequence (Q96LB2 whole entry, looked up): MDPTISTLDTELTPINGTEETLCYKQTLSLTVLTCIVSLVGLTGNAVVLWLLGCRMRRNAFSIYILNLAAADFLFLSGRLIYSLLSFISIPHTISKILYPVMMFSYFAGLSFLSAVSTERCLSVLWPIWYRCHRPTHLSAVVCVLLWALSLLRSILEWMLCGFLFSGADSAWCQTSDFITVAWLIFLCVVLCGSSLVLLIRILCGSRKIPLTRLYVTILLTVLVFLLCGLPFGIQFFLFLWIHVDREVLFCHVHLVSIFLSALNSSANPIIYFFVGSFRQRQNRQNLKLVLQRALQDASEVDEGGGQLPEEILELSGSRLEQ
MrgX1 agonist: activates human MrgX1 receptor signaling. Q96LB2. MrgX1-HEK293 cells, Fluo-4 calcium fluorescence, agonist mode; hits give high values. B-score at 10 µM. 0.44% of 310,000 active. AID 588627;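 active means calcium response B-score plate-corrected fluorescence ratio at least 3 library SD, with starting fluorescence B-score inside 5 SD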
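Assay system: stable human MrgX1 HEK293 cell line. Quantity: 15,000 cells per well. Schedule: cells plated overnight, dye loaded 0.5 h 37 °C, 0.5 h room temperature. Detection: Fluo-4 NW calcium-flux fluorescence, kinetic read. Read-out basis: peak-minus-minimum fluorescence over baseline, converted to B scores. Control set: positive and negative control wells on each plate.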
MrgX1 antag: blocks BAM8-22 activation of human MrgX1 receptor; 1.3% of 310,000 active; MRGX1-HEK293 calcium flux, Fluo-4, BAM8-22 antagonism; hits give low values; Q96LB2; B-score at 10 µM; AID 588676;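 active means calcium-response B-score plate-corrected more than 3 library SD below zero, starting fluorescence within 5 deviations, no agonist response on first addition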;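 further: peak minus trough fluorescence over baseline after final BAM8-22 challenge near maximal dose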
RGS4 inh: human RGS4 inhibition. P49798. 0.45% of 310,000 active. HEK293 M3R/RGS4 inducible, Fluo-4 calcium flux; hits give high values; triggered by carbachol at its EC20. B-score at 10 µM;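 active means B-score, a plate-corrected calcium signal, over three deviations above library mean, with baseline fluorescence within five deviations of library mean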;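 further: RGS4 expression induced by doxycycline in cells with stable M3 receptor; B-score is computed from the integrated fluorescence ratio over baseline after carbachol; higher B-score means a larger calcium signal and so more RGS4 inhibition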
Target sequence (P49798 whole entry, looked up): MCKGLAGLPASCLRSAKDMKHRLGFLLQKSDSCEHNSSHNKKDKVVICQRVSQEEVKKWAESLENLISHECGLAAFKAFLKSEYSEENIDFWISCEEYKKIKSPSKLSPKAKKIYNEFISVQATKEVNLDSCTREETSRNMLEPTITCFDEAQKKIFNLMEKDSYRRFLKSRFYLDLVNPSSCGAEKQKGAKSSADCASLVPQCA
RGS4 activ val: confirmation of RGS4 activators; shares compounds with RGS4 pot; HEK293 M3R/RGS4 inducible, carbachol calcium flux Fluo4; inhibition, % at 10 µM; 89% of 1,100 active; AID 602282;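 active means inhibition above 3 SD of the buffer control wells, cut at about 41% in these data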;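 further: signal is the integrated peak-minus-minimum Fluo4 fluorescence over baseline ratio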
RGS4 act ctr: counter-screen for RGS4 activators: effect in non-induced cells | inhibition, % at 10 µM | shares compounds with RGS4 pot | AID 602283 | HEK293 M3R non-induced RGS4, Fluo4 calcium flux; after carbachol challenge at its EC90 | 82% of 1,100 active;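 active means inhibition exceeding 3 SD of buffer-only control wells, cut at about 26% in these data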;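 further: percent drop in integrated peak-minus-baseline over baseline Fluo4 ratio after carbachol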
Numbers stand for hits; - = inactive; . = no result shown. The list is not random: actives were taken first. Their share in the collection is about 3.5%.

SMILES | RGS4 pot | MrgX1 allo act | MrgX1 agonist | MrgX1 antag | RGS4 inh | RGS4 activ val | RGS4 act ctr
CCN(CC)CCNC(=O)c1cc([N+](=O)[O-])c(N(C)C)cc1OC | - | - | - | - | - | . | .
COc1ccccc1NC(=O)Nc1nc(CC(=O)N2CCN(c3ccc(F)cc3)CC2)cs1 | -8.2 | - | - | - | - | 56 | -
O=C(Nc1cccc(-c2nc3ccccc3s2)c1)c1cccs1 | -8.1 | - | - | - | - | 92 | 67
O=C1c2oc3ccccc3c(=O)c2C(c2cccc(O)c2)N1CCCN1CCOCC1 (configuration not stated) | -8.9 | - | - | - | - | 85 | 37
Cc1ccccc1CN1C(=O)c2ccccc2S(=O)c2ccc(C(=O)NCCCN3CCOCC3)cc21 (configuration not stated) | - | - | - | - | - | . | .
CCCCn1c(N)c(N(CC(C)C)C(=O)c2cc(-c3ccc(F)cc3)nc3ccccc23)c(=O)[nH]c1=O | - | - | - | - | - | . | .
CCN(CC1CCCN(CCc2cccc(F)c2)C1)C(=O)c1cc2ccccc2o1 (configuration not stated) | -7.7 | - | - | - | - | 78 | 30
COc1ccc(C2NC(=O)NC(O)(C(F)(F)F)C2C(=O)c2ccc(F)cc2)cc1 (configuration not stated) | -8.8 | - | - | - | - | 92 | 83
CCCCCc1cc(O)c2c(C)cc(=O)oc2c1 | - | - | - | - | - | . | .
N#C/C(=C\c1ccccc1O)C(=O)Nc1ccccn1 | - | - | - | - | - | . | .
N#Cc1c(-c2ccccc2)cc(-c2ccccc2)[nH]c1=O | - | - | - | - | - | . | .
Cc1ccccc1S(=O)(=O)N1[C@@H](c2ccc(F)cc2)C(C(=O)O)=CC[C@H]1c1ccc(Cl)cc1 | . | - | - | - | . | . | .
Cn1ccnc1C1CCCCN1Cc1nc(Cc2ccccc2F)no1 (configuration not stated) | - | - | - | - | - | . | .
COCCn1c(-c2ccc(Br)cc2)nc2oc3cc(OC)ccc3c(=O)c2c1=O | -8.3 | - | - | - | - | - | -
Cc1ccc(C)c(-n2c3nc(=O)n(C)c(=O)c-3cc3ccccc32)c1 | -12 | - | - | - | - | - | -
COc1ccc(C2(CNC(=O)Cc3ccccc3)CCCC2)cc1OC | -8 | - | - | - | - | - | -
O=c1[nH]cnc2c1ncn2[C@@H]1O[C@H](CO)[C@@H](O)[C@H]1O | - | - | - | - | - | . | .
CC1(C(=O)NCc2ccccn2)C=CCN1C(=O)c1ccccc1 (configuration not stated) | - | - | - | - | - | . | .
CC(O)CN(C)CC/C=C1/c2ccccc2CSc2ccccc21 (configuration not stated) | -7.9 | - | - | - | - | 73 | 84
Cc1cc(C)c2nc3nc(C)c(C)cc3c(N)c2c1 | -9.3 | . | . | . | - | 90 | 65
CCOC(=O)N1CCC(N2CCN(CCC(C)C)C(CCO)C2)CC1 (configuration not stated) | -10 | - | - | - | - | 78 | 30
C/C(CC(=O)NCc1ccco1)=N\NC(=O)c1ccc(Cl)cc1Cl | - | - | - | - | - | . | .
CC(C)Cn1c2c(c(O)c(C(=O)Nc3nccs3)c1=O)CCCC2 | -7.7 | - | - | - | - | 74 | 41
Cc1c(C(=O)NCc2ccccn2)oc2ccccc12 | - | - | - | - | - | . | .
CCCCN(C)C(=O)CNC(=O)c1nn(-c2ccc(OC)cc2OC)c(=O)c2ccccc12 | - | - | - | - | - | . | .
SMILES | RGS4 pot | MrgX1 allo act | MrgX1 agonist | MrgX1 antag | RGS4 inh | RGS4 activ val | RGS4 act ctr
CCOC(=O)c1ccc(NC(=S)NCCc2ccccc2)cc1 | - | - | - | - | - | . | .
COC(=O)CN(c1ccc(OCc2ccccc2)cc1)S(C)(=O)=O | - | - | - | - | - | . | .
COc1ccccc1C(CNC(=O)C(C)(C)Oc1ccc(Cl)cc1)N1CCCC1 (configuration not stated) | -8.8 | - | - | - | - | 90 | 26
CCOC(=O)C1CCN(C(=O)c2ccc3c(Cl)c4c(nc3c2)CCCC4)CC1 | - | - | - | - | - | . | .
COC(=O)c1sc(-c2ccc(Cl)cc2)cc1N | -7.7 | - | - | - | - | - | -
CC(NC(=O)/C=C/c1ccc(Br)cc1)c1ccc(Cl)cc1 (configuration not stated) | - | - | - | - | - | . | .
COCn1ccnc1C(O)(c1ccc(OC)cc1)c1ccc(OC)cc1 | - | - | - | - | - | . | .
COc1cc(OC)cc(C(=O)NNC(=O)CN2C(=O)NC(C)(c3ccc(C)cc3)C2=O)c1 (configuration not stated) | - | - | - | - | - | . | .
COCCCNC(=O)c1c(N)n(/N=C/c2cccs2)c2nc3ccccc3nc12 | -8.1 | - | - | - | - | - | -
COc1ccc(/C=C/CN2CCCC(CCC(=O)NCc3ccc(F)c(F)c3)C2)cc1 (configuration not stated) | -7.8 | - | - | - | - | 92 | 87
CCOC(=O)C1=C(Cc2ccc(Cl)cc2)C(=O)c2ccccc2C1=O | -9.3 | - | - | -4.5 | - | 86 | 30
COc1ccccc1N1CCN(C(=O)CSc2nc3ccccc3nc2N2CCC(C)CC2)CC1 | -7.7 | - | - | - | - | 44 | -
COc1ccc(-c2nn(-c3ccccc3)cc2N)cc1 | - | - | - | - | - | . | .
CCCC(=O)Nc1sc(C(=O)Nc2cccc(N)c2)c(C)c1C(=O)OC | - | - | - | - | - | . | .
Cc1ccc2c(c1)NC(=O)C(CC(=O)Nc1ccc(CN3CCC(C)CC3)cc1)O2 (configuration not stated) | -7.7 | - | - | - | - | 92 | 95
O=C(CNC1CCCC1)Nc1ccc(N2CCCCCC2)cc1 | -7.96 | - | - | - | - | 83.5 | 35.8
COc1cccc(/C=N/n2c(-c3n[nH]c4c3CCC4)n[nH]c2=S)c1O | -9.1 | - | - | - | - | 94 | 93
Cc1nc(-c2ccc(S(=O)(=O)NCc3cccnc3)s2)cs1 | - | - | - | - | - | . | .
CC(C)(C#CCN1CCCCC1)OCCOC(c1ccccc1)c1ccccc1 | -12 | - | - | - | - | 93 | 92
COc1ccc(/C=N/NC(=O)c2cc(C(C)(C)C)[nH]n2)cc1COc1ccc(F)cc1F | -12 | - | - | - | - | 74 | 27
Cc1cc(C)c2c(CN3CCN(Cc4ccc5c(c4)OCO5)CC3)cc(=O)oc2c1 | -8.7 | - | - | - | - | 91 | 52
Cn1c(=O)n(CCOc2ccccc2Cl)c2ccccc21 | -7.8 | - | - | - | - | 88 | 40
Cc1cc(=O)n2[nH]c(SCc3ccccc3Cl)nc2n1 | - | - | - | - | - | . | .

Screening results as filed in PubChem BioAssay.
